From ChEMBL document CHEMBL1124223, “1-Substituted 7-[3-[(ethylamino)methyl]-1-pyrrolidinyl]-6,8- difluoro-1,4-dihydro-4-oxo-3-quinolinecarboxylic acids. New quantitative structure-activity relationships at N1 for the quinolone antibacterials” (1988)
≈ marks a conversion by molar mass, not a printed value.

Key:
Format in all cases: functional
Staphylococcus aureus [1] = test: Minimum inhibitory concentration against Staphylococcus aureus (H-228).
Method in brief: (§1)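 MICs were determined by standard microtitration against a panel of 11 bacterial strains. Aqueous stock solutions were prepared with 0.1 N sodium or potassium hydroxide.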

Enterococcus faecalis = test: Minimum inhibitory concentration against Streptococcus faecalis (MGH-2).; method in brief: as §1
Escherichia coli [2] = test: Minimum inhibitory concentration against Escherichia coli (H560); method in brief: as §1
Mus musculus [3] = test: In vivo activity against Streptococcus pneumoniae (po); details: read-out: PD50
Method in brief: (§2)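 Median protective dose (PD50, mg/kg) measured in acute, lethal, systemic infections in female Charles River CD-1 mice. A single dose of compound was given at the time of bacterial challenge. Aqueous stock solutions were made with 0.1 N sodium or potassium hydroxide.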

Enterobacter [4] = test: Minimum inhibitory concentration as geometric mean calculated for the gram-negative enterobacteriaceae.
Method in brief: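 MICs were determined by standard microtitration. The value is the geometric mean of the MICs across the Gram-negative Enterobacteriaceae strains in the test panel.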

Enterobacter cloacae = test: Minimum inhibitory concentration against Enterobacter cloacae. (MA2446).
Providencia rettgeri = test: Minimum inhibitory concentration against Providencia rettgeri. (M1771); method in brief: as §1
Mus musculus [5] = test: In vivo activity against Escherichia coli (po); details: read-out: PD50; method in brief: as §2
Pseudomonas aeruginosa = test: Minimum inhibitory concentration against Pseudomonas aeruginosa. (UI-18); method in brief: as §1
Mus musculus [6] = test: In vivo activity against Streptococcus pyogenes (sc); details: read-out: PD50; method in brief: as §2
Escherichia coli [7] = test: Minimum inhibitory concentration against Escherichia coli (vogel); method in brief: as §1
Mus musculus [8] = test: In vivo activity against Streptococcus pneumoniae (sc); details: read-out: PD50; method in brief: as §2
Klebsiella pneumoniae = test: Minimum inhibitory concentration against Klebsiella pneumoniae (MGH-2); method in brief: as §1
Streptococcus pneumoniae = test: Minimum inhibitory concentration against Streptococcus pneumoniae (SV-1).; method in brief: as §1
Staphylococcus aureus [9] = test: Minimum inhibitory concentration against Staphylococcus aureus (UC76).; method in brief: as §1
Mus musculus [10] = test: In vivo activity against Pseudomonas aeruginosa (po); details: read-out: PD50; method in brief: as §2
Mus musculus [11] = test: In vivo activity against Pseudomonas aeruginosa (sc); details: read-out: PD50; method in brief: as §2
Streptococcus pyogenes = test: Minimum inhibitory concentration against Streptococcus pyogenes (C203).; method in brief: as §1
Mus musculus [12] = test: In vivo activity against Streptococcus pyogenes (po); details: read-out: PD50; method in brief: as §2
Mus musculus [13] = test: In vivo activity against Escherichia coli (sc); details: read-out: PD50; method in brief: as §2
Escherichia coli [14] = test: Potency against Gram-negative mean
Escherichia coli [15] = test: Potency against Escherichia coli (H560)
Enterobacter [16] = test: Minimum inhibitory concentration against gram-negative enterobacteriaceae.
Method in brief: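 This value is the geometric mean of microtitration MICs for the Gram-negative Enterobacteriaceae strains in the 11-organism panel. Aqueous stocks were prepared in 0.1 N sodium or potassium hydroxide.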

Row | Structure (SMILES) | MIC (Staphylococcus aureus [1]) [µg/mL] | MIC (Enterococcus faecalis) [µg/mL] | MIC (Escherichia coli [2]) [µg/mL] | ED50 (Mus musculus [3]) [mg/kg] | MIC (Enterobacter cloacae) [µg/mL] | MIC (Providencia rettgeri) [µg/mL] | ED50 (Mus musculus [5]) [mg/kg] | MIC (Pseudomonas aeruginosa) [µg/mL] | ED50 (Mus musculus [6]) [mg/kg] | MIC (Escherichia coli [7]) [µg/mL] | ED50 (Mus musculus [8]) [mg/kg] | MIC (Klebsiella pneumoniae) [µg/mL] | MIC (Streptococcus pneumoniae) [µg/mL] | MIC (Staphylococcus aureus [9]) [µg/mL] | ED50 (Mus musculus [10]) [mg/kg] | ED50 (Mus musculus [11]) [mg/kg] | MIC (Streptococcus pyogenes) [µg/mL] | ED50 (Mus musculus [12]) [mg/kg] | ED50 (Mus musculus [13]) [mg/kg] | also measured
1 | CCn1cc(C(=O)O)c(=O)c2cc(F)c(N3CCNCC3)cc21 [NORFLOXACIN] | 0.8 (≈ 2.51 µM) | 1.6 (≈ 5.01 µM) | 0.1 (≈ 0.313 µM) | > 100 | 0.1 (≈ 0.313 µM) | 0.05 (≈ 0.157 µM) | 4 | 0.2 (≈ 0.626 µM) | 45 | 0.025 (≈ 0.0783 µM) | > 100 | 0.05 (≈ 0.157 µM) | 1.6 (≈ 5.01 µM) | 0.05 (≈ 0.157 µM) | 76 | 11 | 0.8 (≈ 2.51 µM) | > 100 | 0.6 | MIC (Enterobacter [4]): 0.06 µg/mL (≈ 0.188 µM)
2 | CCNCC1CCN(c2c(F)cc3c(=O)c(C(=O)O)cn(CC)c3c2F)C1 (configuration not stated) [MERAFLOXACIN] | 0.1 (≈ 0.264 µM) | 0.1 (≈ 0.264 µM) | 0.1 (≈ 0.264 µM) | 20 | 0.2 (≈ 0.527 µM) | 0.4 (≈ 1.05 µM) | 12 | 1.6 (≈ 4.22 µM) | 3 | 0.1 (≈ 0.264 µM) | 4 | 0.2 (≈ 0.527 µM) | 0.1 (≈ 0.264 µM) | 0.05 (≈ 0.132 µM) | > 200 | 76 | 0.1 (≈ 0.264 µM) | 9 | 2 | Log (Escherichia coli [14]): 6.35 1/M MIC; Log (Escherichia coli [15]): 6.59 1/M MIC; MIC (Enterobacter [16]): 0.17 µg/mL (≈ 0.448 µM)
